Measurements as given in ChEMBL document CHEMBL4725371, “A Novel Redox Modulator Induces a GPX4-Mediated Cell Death That Is Dependent on Iron and Reactive Oxygen Species” (J Med Chem, 2020).
The source made the active and inactive calls. No cut-off for these calls is given here.

What was measured:
BXPC-3 = experiment: Cytotoxicity against human BXPC-3 cells measured after 72 hrs by MTT assay; type: functional, cell-based; conditions: BXPC-3, 72 h
Procedure, shortened: (§1)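 Cells were kept in RPMI 1640 with 10% FBS at 37 °C, 5% CO₂, under 35 passages. Cells were seeded, attached overnight and treated with compound or DMSO for 72 h. MTT was added at 0.3 mg/mL for 3 h, then dissolved in DMSO and read as absorbance at 570 nm. IC50 was fitted from the curve. Values are mean ± sd of three independent experiments.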

MIA PaCa-2 [1] = experiment: Cytotoxicity against human MIA PaCa-2 cells measured after 72 hrs by MTT assay; type: functional, cell-based; conditions: MIA PaCa-2, 72 h; procedure, shortened: as §1
PANC-1 [2] = experiment: Cytotoxicity against human PANC-1 cells measured after 72 hrs by MTT assay; type: functional, cell-based; conditions: PANC-1, 72 h; procedure, shortened: as §1
PANC-1 [3] = experiment: Down regulation of LRPPRC expression in human PANC-1 cells at 3 times IC50 measured after 1 to 24 hrs by proteomics analysis; type: functional, cell-based; conditions: time hrs 1-24
MIA PaCa-2 [4] = experiment: Down regulation of PNPT1 expression in human MIA PaCa-2 cells at 3 times IC50 measured after 4 hrs in presence of NQO1 inhibitor dicoumarol by proteomics analysis; type: functional, cell-based
MIA PaCa-2 [5] = experiment: Down regulation of LRPPRC expression in human MIA PaCa-2 cells at 3 times IC50 measured after 4 hrs in presence of NQO1 inhibitor dicoumarol by proteomics analysis; type: functional, cell-based
MIA PaCa-2 [6] = experiment: Down regulation of LRPPRC expression in human MIA PaCa-2 cells at 3 times IC50 measured after 4 hrs by proteomics analysis; type: functional, cell-based
MIA PaCa-2 [7] = experiment: Inhibition glutathione synthesis in human MIA PaCa-2 cells at 1 to 2 uM measured after 2 to 4 hrs by GSH/GSSG-glo assay; type: functional, cell-based; conditions: dose microM 1-2, time hrs 2-4
Procedure, shortened: (§2)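 GSH/GSSG-Glo luminescent assay: 15,000–20,000 MIA PaCa-2 cells per well, attached overnight, treated 2 h and 4 h. Cells were lysed with total or oxidized glutathione reagent, then luciferin generation (30 min, room temperature) and detection reagents added. Luminescence was read after 15 min. Ratio was computed from net RLU as (total − GSSG)/(GSSG/2).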

PANC-1 [8] = experiment: Down regulation of PNPT1 expression in human PANC-1 cells at 3 times IC50 measured after 1 to 24 hrs by proteomics analysis; type: functional, cell-based; conditions: time hrs 1-24
MIA PaCa-2 [9] = experiment: Down regulation of PNPT1 expression in human MIA PaCa-2 cells at 3 times IC50 measured after 4 hrs in presence of NAC by proteomics analysis; type: functional, cell-based
MIA PaCa-2 [10] = experiment: Induction of reactive oxygen species in human MIA PaCa-2 cells assessed as reduction in GSH to GSSG ratio at 1 to 2 uM measured after 2 to 4 hrs by GSH/GSSG-glo assay; type: functional, cell-based; conditions: dose microM 1-2, time hrs 2-4; procedure, shortened: as §2
MIA PaCa-2 [11] = experiment: Down regulation of PNPT1 expression in human MIA PaCa-2 cells at 3 times IC50 measured after 4 hrs by proteomics analysis; type: functional, cell-based
MIA PaCa-2 [12] = experiment: Down regulation of LRPPRC expression in human MIA PaCa-2 cells at 3 times IC50 measured after 4 hrs in presence of NAC by proteomics analysis; type: functional, cell-based
MIA PaCa-2 [13] = experiment: Inhibition of colony formation in human MIA PaCa-2 cells at 0.6 uM measured after 7 to 9 days in presence of necroptosis inhibitor necrostatin-1 by crystal violet staining based assay; type: functional, cell-based; conditions: time day 7-9
Procedure, shortened: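 Cells seeded overnight in 96-well plates at 300 cells/well (MIA PaCa-2) or 600 cells/well (BxPC-3), in RPMI 1640 with 10% FBS. Inhibitor added 1 h before compound, then continuous exposure for 7–9 days until control wells were 80–90% confluent. Stained with 0.05% crystal violet for 30 min, imaged after overnight drying and quantified.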

[14] = Drug level in mouse plasma treated with QD394 at 500 uM measured after 0.5 hrs by LC-MS/MS analysis
MIA PaCa-2 [15] = experiment: Induction of reactive oxygen species in human MIA PaCa-2 cells at 200 uM measured after 30 mins in presence of N-acetylcysteine by CM-H2DCFDA dye based fluorescence assay; type: functional, cell-based
Procedure, shortened: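 MIA PaCa-2 cells seeded at 1.8 × 10⁴/well, attached overnight, then loaded with 10 μM CM-H2DCFDA in HBSS for 40 min at 37 °C. Washed twice with warm DPBS; compounds added in HBSS. N-acetylcysteine used at 3 mM. Fluorescence read at Ex 483 / Em 530 nm, with the 30 min point taken. Unpaired t-test.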

MIA PaCa-2 [16] = experiment: Induction of ferroptosis in human MIA PaCa-2 cells assessed as increase in lipid peroxidation at 100 uM measured after 24 hrs by C11-BODIPY dye based fluorescence assay; type: functional, cell-based
Procedure, shortened: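 MIA PaCa-2 cells (RPMI 1640, 10% FBS, 37 °C, 5% CO2) exposed to compound for the set time, then 10 μM C11-BODIPY added for 30 min at 37 °C. After two DPBS washes, read in HBSS at 581/591 nm (reduced dye) and 488/510 nm (oxidized dye); emission ratio calculated, unpaired Student's t-test.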

Drug uptake [14] | SMILES | IC50 (BXPC-3) | IC50 (MIA PaCa-2 [1]) | IC50 (PANC-1 [2]) | other results
– | O=C1C(Nc2ccc3c(c2)Cc2ccccc2-3)=CC(=O)c2ncncc21 | 2.6 µM | 2.2 µM | 1.6 µM | –
– | CC(=O)c1cc2c(o1)C(=O)c1ccccc1C2=O | – | – | – | Activity (PANC-1 [3]): inactive; Activity (MIA PaCa-2 [4]): inactive; Activity (MIA PaCa-2 [5]): inactive; Activity (MIA PaCa-2 [6]): Active; inhibition (MIA PaCa-2 [7]): Active; Activity (PANC-1 [8]): inactive; Activity (MIA PaCa-2 [9]): Active; Activity (MIA PaCa-2 [10]): Active; Activity (MIA PaCa-2 [11]): Active; Activity (MIA PaCa-2 [12]): Active; inhibition (MIA PaCa-2 [13]): inactive
Active | CN1CCN(c2ccc(NC3=CC(=O)c4ncncc4C3=O)cc2)C(O)C1 (stereo unspecified) | – | – | – | –
Active | CN1CCN(c2ccc(NC3C(=O)c4cncnc4C(=O)C3O)cc2)CC1 (stereo unspecified) | – | – | – | –
– | CCc1ccc(-c2ccc(NC3=CC(=O)c4ncncc4C3=O)cc2)cc1 | 1.6 µM | 1.5 µM | 2.3 µM | –
– | O=C1C(Nc2ccc(-c3ccc(Cl)cc3)cc2)=CC(=O)c2ncncc21 | 10.1 µM | 9.7 µM | 4.4 µM | –
– | O=C1C(Nc2ccc(N3CCOCC3)cc2)=CC(=O)c2ncncc21 | 2.3 µM | 1.5 µM | 0.8 µM | –
– | O=C1C(Nc2ccc(-c3ccccn3)cc2)=CC(=O)c2ncncc21 | 2.7 µM | 2 µM | 0.8 µM | –
Active | CN1CCN(c2ccc(NC3=C(SCC(N)C(=O)O)C(=O)c4ncncc4C3=O)cc2)CC1 (stereo unspecified) | – | – | – | –
– | CC(C)(C)OO | – | – | – | Activity (MIA PaCa-2 [15]): inactive; Activity (MIA PaCa-2 [16]): Active
